TAAR1 antagonist – human TAAR1 antagonists, primary screen, Fluo-8 calcium fluorescence, CHO RD-HGA16 cells; 360,000 tested, 1.5% active; inhibition, % at 3 µM; Trace amine-associated receptor 1 (Homo sapiens), Q96RJ0; antagonist;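 active = inhibition above a per-plate cutoff, the mean inhibition of test compounds on that plate plus 3 SD, cut at about 49% in these data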
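Test system – hTAAR1-expressing CHO RD-HGA16 cells, Gα16-coupled · Also added – β-PEA at EC80 concentration, post-compound challenge · Compound – 3 µM, single point · Incubation – dye loading 75 min at 37 °C, then 30 min room temperature · Measured by – Fluo-8 intracellular calcium dye fluorescence, real-time kinetic reads · Benchmarks – vehicle and agonist controls · Replicates – singlicate, one well per test compound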
TAAR1 agonist – human TAAR1 agonists, primary screen, Fluo-8 calcium fluorescence, CHO RD-HGA16 cells; vehicle wells 0%, saturating PEA agonist 100%; activation, % at 3 µM; 360,000 tested, 0.99% active;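 active = activation above the mean activation of all test compounds in the run plus 3 SD, cut at about 38% in these data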
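Assay system – CHO-derived RD-HGA16 cells with stable Gα16 and human TAAR1 · Compound dosing – one-point dosing at 3 µM (nominal) · Incubation – 17-24 h seeding, 75 min 37 °C dye, 30 min RT · Measured by – kinetic Fluo-8 calcium fluorescence · Control set – DMSO vehicle as 0%, PEA at EC100 as 100% · Repeats – single well for each compound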
OXTR potentiate – human OXTR potentiators, primary screen, fluorescence, CHO-OTR cells, Fluo-8 calcium. activation, % at 3 µM. Oxytocin receptor (Homo sapiens), P30559. 320,000 tested, 0.061% active. Fluo-8 calcium fluorescence, potentiator mode; 0% = oxytocin EC15, 100% = EC100;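 active = activation above that plate's cutoff, the mean activation of tested compounds plus 3 SD, cut at about 6.6% in these data, passing the limit was not always enough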
Target sequence (P30559 whole entry, looked up): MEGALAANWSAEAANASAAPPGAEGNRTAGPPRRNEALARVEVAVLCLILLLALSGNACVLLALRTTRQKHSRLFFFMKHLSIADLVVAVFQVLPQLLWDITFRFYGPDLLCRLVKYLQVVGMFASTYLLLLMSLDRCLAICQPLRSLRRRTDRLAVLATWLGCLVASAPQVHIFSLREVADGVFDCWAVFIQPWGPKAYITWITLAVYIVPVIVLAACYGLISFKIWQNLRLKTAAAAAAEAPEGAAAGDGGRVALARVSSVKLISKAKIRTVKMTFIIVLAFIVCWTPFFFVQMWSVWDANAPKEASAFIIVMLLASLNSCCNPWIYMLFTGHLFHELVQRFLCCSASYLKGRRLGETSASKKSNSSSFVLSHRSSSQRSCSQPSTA
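Material: CHO-OTR cells, human receptor; compound dosing: single dose, 3.0 µM nominal final compound concentration; schedule: 6 min compound pre-incubation at room temperature, 100 s kinetic read; measured by: kinetic Fluo-8 calcium fluorescence; read-out basis: % activation vs EC15 and EC100 oxytocin; controls: EC15 oxytocin alone as 0%, 75 nM oxytocin as 100%; replicates: singlicate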
V1R ag counter – agonists of human V1a receptor, primary screen, counter-screen for OXTR agonist project, fluorescence, CHO-V1R cells; Vasopressin V1a receptor (Homo sapiens), P37288; Fluo-8 calcium fluorescence, agonist mode; 0% DMSO, 100% 3 nM vasopressin; activation, % at 3 µM; 320,000 tested, 0.25% active; AID 2797, 2010;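 active = activation above the mean activation of all tested compounds plus 3 SD, per screening run, cut at about 20% in these data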;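 also: signal is peak over basal fluorescence ratio across a 100 second FLIPR read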
Target sequence (P37288 whole entry, looked up): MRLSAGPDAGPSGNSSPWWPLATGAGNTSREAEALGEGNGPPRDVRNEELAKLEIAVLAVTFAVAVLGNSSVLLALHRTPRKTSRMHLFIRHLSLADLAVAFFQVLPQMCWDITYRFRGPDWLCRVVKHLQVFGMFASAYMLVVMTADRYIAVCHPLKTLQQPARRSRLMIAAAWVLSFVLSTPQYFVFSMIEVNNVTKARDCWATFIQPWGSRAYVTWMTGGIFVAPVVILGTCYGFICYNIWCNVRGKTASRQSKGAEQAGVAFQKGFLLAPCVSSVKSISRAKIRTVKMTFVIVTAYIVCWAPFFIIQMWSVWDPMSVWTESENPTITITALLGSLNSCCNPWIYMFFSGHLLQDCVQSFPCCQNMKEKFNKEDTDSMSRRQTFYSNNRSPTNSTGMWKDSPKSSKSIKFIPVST
OXTR ag – human OXTR agonists, primary screen, fluorescence, CHO-OTR cells, Fluo-8 calcium; activation, % at 3 µM; 320,000 tested, 0.32% active; Oxytocin receptor (Homo sapiens), P30559; Fluo-8 calcium fluorescence; normalized: DMSO 0%, oxytocin 100%;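 active = activation above the mean of all tested compounds plus 3 SD, cutoff set per screening run, cut at about 20% in these data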;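 also: peak over basal fluorescence ratio from a 100 s FLIPR kinetic read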
TAAR1 nonsel count – nonselective antagonists in TAAR1 counter-screen cells, counter-screen for hTAAR1 antagonist project, cell-based, fluorescence, calcium; counterscreen cell line, antagonist mode; inhibition, % at 3 µM; shares compounds with TAAR1 antagonist; 2,400 tested, 77% active; in the data active = inhibition above about 22%;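 also: CHO-Ga16 host cells stimulated with ATP at an EC80 level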
TAAR1 antag conf – human TAAR1 antagonists, retest of hits, confirmation, cell-based, fluorescence; inhibition, % at 3 µM; 2,400 tested, 40% active; AID 651785, 2012; shares compounds with TAAR1 antagonist; TAAR1-expressing cells, fluorescence antagonist read-out; in the data active = inhibition above about 49%;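 also: CHO-Ga16 host cells challenged with agonist PEA near its EC80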
Ga16 nonsel ag – calcium activation in Ga16-expressing cells, counter-screen for TAAR1 antagonist project, cell-based, fluorescence; shares compounds with TAAR1 antagonist; agonist counterscreen; activation, % at 3 µM; 2,400 tested, 18% active; in the data active = activation above about 12%
TAAR1 ag count – TAAR1 activation by candidate antagonists – cell-based, fluorescence, counter-screen for TAAR1 antagonist project; shares compounds with TAAR1 antagonist; hTAAR1 cell line, agonist mode; activation, % at 3 µM; 2,400 tested, 2% active; AID 651955, 2012; in the data active = activation above about 37%;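 also: CHO cells stably expressing TAAR1 with calcium dye readout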
Each line names hits and unclear results; the compound was inactive in the other large screens (follow-up assays come after a bar, where shown). The list is not random: actives were taken first. Their share in the collection is about 2.3%.

CC(C)C(=O)N1CCN(c2ccc(NC(=O)COc3ccccc3[N+](=O)[O-])cc2)CC1	TAAR1 antagonist 73 | TAAR1 nonsel count 55 | TAAR1 antag conf 76 | Ga16 nonsel ag 20 | TAAR1 ag count inactive
N=C1/C(=C\c2ccc(-c3ccc(C(=O)O)cc3)o2)C(=O)N=C2SC=C(c3ccccc3)N12	TAAR1 antagonist 53.7 (no result: OXTR potentiate, V1R ag counter, OXTR ag) | TAAR1 nonsel count 45.0 | TAAR1 antag conf 62.5 | Ga16 nonsel ag 16.0 | TAAR1 ag count inactive
COc1cc(/C=C(\C#N)c2nc3ccccc3[nH]2)ccc1Oc1ccc([N+](=O)[O-])cn1	TAAR1 antagonist 84.2 | TAAR1 nonsel count 49.5 | TAAR1 antag conf 65.5 | Ga16 nonsel ag inactive | TAAR1 ag count inactive
CCOC(=O)C1=C(COC(=O)/C=C/c2ccccc2)NC(=O)NC1C (stereo not given)	TAAR1 antagonist 63 | TAAR1 nonsel count 25 | TAAR1 antag conf inactive | Ga16 nonsel ag inactive | TAAR1 ag count inactive
O=C(CSc1nnc(Cc2cccs2)n1CCc1ccccc1)N1CCCc2ccccc21	TAAR1 antagonist 57 | TAAR1 nonsel count 22 | TAAR1 antag conf 58 | Ga16 nonsel ag inactive | TAAR1 ag count inactive
N#CC(C#N)=C1C=CC=CN1/C(=C\c1ccccc1Cl)C(=O)c1ccccc1	TAAR1 antagonist 56 | TAAR1 nonsel count 49 | TAAR1 antag conf 59 | Ga16 nonsel ag inactive | TAAR1 ag count inactive
COc1ccc(CNC(=O)C(c2cccs2)N(Cc2ccco2)C(=O)Cc2cccs2)cc1 (stereo not given)	TAAR1 antagonist 67 | TAAR1 nonsel count 30 | TAAR1 antag conf inactive | Ga16 nonsel ag inactive | TAAR1 ag count inactive
CCCC1(CCC)NC(=O)N(CC(=O)N2CCN(C(=O)c3ccco3)CC2)C1=O	none
O=C1COc2ccc(C(=O)COC(=O)CCSc3ccc(Cl)cc3)cc2N1	TAAR1 antagonist 56 | TAAR1 nonsel count 37 | TAAR1 antag conf inactive | Ga16 nonsel ag inactive | TAAR1 ag count inactive
N#CC(=C(O)COC(=O)CCCNC(=O)c1ccc(Cl)cc1)c1nc2ccccc2[nH]1	none (no result: OXTR potentiate, V1R ag counter, OXTR ag)
COC(=O)C(Nc1ccccc1Cl)(c1cc(C)c(O)c(C)c1)C(F)(F)F (stereo not given)	TAAR1 antagonist 83 | TAAR1 nonsel count inactive | TAAR1 antag conf inactive | Ga16 nonsel ag inactive | TAAR1 ag count inactive
COc1ccc(CN(C)C(=O)c2cc(-c3ccc(OC)c(OC)c3)nc3ccccc23)c(OC)c1	TAAR1 antagonist 80 (no result: OXTR potentiate, V1R ag counter, OXTR ag) | TAAR1 nonsel count 26 | TAAR1 antag conf 49 | Ga16 nonsel ag inactive | TAAR1 ag count inactive
CCOC(=O)C1CCN(C(=O)CCNC(=O)Cn2ccc3ccccc3c2=O)CC1	none
Brc1ccc(CSc2ccc3nnc(-c4cccnc4)n3n2)cc1	TAAR1 antagonist 60 | TAAR1 nonsel count 25 | TAAR1 antag conf inactive | Ga16 nonsel ag inactive | TAAR1 ag count inactive
Cc1ccc(OCCNC(=O)/C=C/c2ccccc2)cc1C	none
Cc1cccc(C)c1NC(=O)CNC(=O)CCC(=O)N1CCOCC1	none
Cc1nc2ccc(S(=O)(=O)Nc3cc(-c4nc5cccnc5s4)ccc3C)cc2s1	none
C=CCn1cc(C(=O)NCCOC)c(=O)c2cc(S(=O)(=O)N3CCCCCC3)ccc21	none
O=C(COC(=O)Cc1ccc(Cl)cc1)Nc1ccccc1-c1ccccc1	none
O=C1NC2(CCCCC2)C(=O)N1Cc1cc(=O)n2ccsc2n1	none
O=C(Nc1ccc(S(=O)(=O)Nc2ccccc2)cc1)C1COc2ccccc2O1 (stereo not given)	none
Clc1cccc(-c2nc(NCCCN3CCOCC3)c3ccccc3n2)c1	none
CC(C)(C)OC(=O)NCCCCCNC(=O)c1nc[nH]c1C(=O)N1CCc2ccccc2C1	TAAR1 antagonist 76 | TAAR1 nonsel count 34 | TAAR1 antag conf 52 | Ga16 nonsel ag inactive | TAAR1 ag count inactive
Cc1cccc(NC(=O)c2nc[nH]c2C(=O)NCCCCCNC(=O)OC(C)(C)C)c1	TAAR1 antagonist 56 | TAAR1 nonsel count inactive | TAAR1 antag conf inactive | Ga16 nonsel ag inactive | TAAR1 ag count inactive
Nc1nc2cc3c(cc2cc1C(=O)NCCc1c[nH]c2ccccc12)OCO3	TAAR1 antagonist 52 (no result: OXTR potentiate, V1R ag counter, OXTR ag) | TAAR1 nonsel count 45 | TAAR1 antag conf inactive | Ga16 nonsel ag 13 | TAAR1 ag count inactive
O=C(CC1SC(N2CCCC2)=NC1=O)Nc1ccc(C(=O)Nc2ncccc2O)cc1 (stereo not given)	none
CC1CCCC(C)N1C(=O)CSCc1ccc(Cl)cc1 (stereo not given)	none
CCS(=O)(=O)N1N=C(c2cccs2)CC1c1cc2cc(C)ccc2nc1Cl (stereo not given)	TAAR1 antagonist 49.5 | TAAR1 nonsel count inactive | TAAR1 antag conf inactive | Ga16 nonsel ag inactive | TAAR1 ag count inactive
O=C(NCCN1C(=O)S/C(=C\c2ccc(Cl)cc2)C1=O)c1ccc(F)c(S(=O)(=O)N2CCOCC2)c1	none
COc1ccc(NC(=O)c2cc(Br)ccc2Cl)c(OC)c1	none
CC1Cc2cc(/C(O)=C3/C(=O)C(=O)N(CCN4CCOCC4)C3c3cccc(O)c3)ccc2O1 (stereo not given)	none
CC(C)c1ccc(S(=O)(=O)N2CCN(C(=O)CCc3nc4ccccc4c(=O)[nH]3)CC2)cc1	none (no result: OXTR potentiate, V1R ag counter, OXTR ag)
c1cc(-c2cc3nc(NC4CCCCC4)ccn3n2)ccc1OCCN1CCOCC1	TAAR1 antagonist 61 (no result: OXTR potentiate, V1R ag counter, OXTR ag) | TAAR1 nonsel count 24 | TAAR1 antag conf inactive | Ga16 nonsel ag inactive | TAAR1 ag count inactive
Cn1c(CCN2CCCC2)nc2cc(NS(=O)(=O)c3ccc(Cl)cc3)ccc21	none
COc1ccc(CNC(=O)CN(Cc2ccccc2)S(=O)(=O)c2ccc(Cl)cc2)cc1	TAAR1 antagonist 63 | TAAR1 nonsel count 42 | TAAR1 antag conf 65 | Ga16 nonsel ag 12 | TAAR1 ag count inactive
N#Cc1cccc(C(=O)N(CCc2ccccc2)Cc2cccs2)c1	none
